Only some compounds are listed: those with a hit (about 4.9% of all), similar ones and a draw of the others.
STAT1 inh = STAT1 signaling inhibitors, primary screen, cell-based, HTS, luciferase reporter | inhibition, % at 5.5 µM | NIH 3T3 STAT1-luciferase reporter, IFN-gamma, luminescence | AID 920, 2007 | actives 0.35% (n = 200,000);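 active means inhibition above a set limit, the mean inhibition across all tested compounds plus 3 SD, cut at about 34% in these data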;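 further: 0% = IFN-gamma with DMSO and 100% = IFN-gamma with 300 µM nifuroxazide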
STAT3 act = IL-6 driven STAT3 reporter potentiators, primary screen, U3A cells, luciferase, luminescence, MLSCN library | activation (% of control), % at 5.6 µM | IL-6 STAT3-luciferase reporter; 100% = signal with IL-6 EC80 alone | AID 871, 2007 | actives 0.91% (n = 190,000);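 active means activation above the screen-wide mean of compound activation plus 3 SD, cut at about 130% in these data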;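 further: 0% = background luminescence of wells with medium and substrate only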
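Assay system – human STAT1-deficient U3A cells with stable STAT3-luciferase reporter · Also added – IL-6 (33 ng/mL) · Schedule – compound 1 h, then IL-6 6 h at 37 °C · Technique – reporter luminescence signal · Evaluation – % activation versus median of IL-6-stimulated wells · Benchmarks – IL-6-only wells as 100% reference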
FLuc stim CS = FLuc activators, initial screening, artefact control for FLuc-dependent activation tests, biochemical, ATPlite luminescence; activation factor at 10 µM; ATPlite luciferase biochemical, 10 min; 0 = ATP-free wells, 1 = DMSO control; 200,000 tested, under 10 active;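 active means luciferase activation factor, scaled between plate controls, of at least 2 with compound at 10 µM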
Target sequence (P08659 whole entry, looked up): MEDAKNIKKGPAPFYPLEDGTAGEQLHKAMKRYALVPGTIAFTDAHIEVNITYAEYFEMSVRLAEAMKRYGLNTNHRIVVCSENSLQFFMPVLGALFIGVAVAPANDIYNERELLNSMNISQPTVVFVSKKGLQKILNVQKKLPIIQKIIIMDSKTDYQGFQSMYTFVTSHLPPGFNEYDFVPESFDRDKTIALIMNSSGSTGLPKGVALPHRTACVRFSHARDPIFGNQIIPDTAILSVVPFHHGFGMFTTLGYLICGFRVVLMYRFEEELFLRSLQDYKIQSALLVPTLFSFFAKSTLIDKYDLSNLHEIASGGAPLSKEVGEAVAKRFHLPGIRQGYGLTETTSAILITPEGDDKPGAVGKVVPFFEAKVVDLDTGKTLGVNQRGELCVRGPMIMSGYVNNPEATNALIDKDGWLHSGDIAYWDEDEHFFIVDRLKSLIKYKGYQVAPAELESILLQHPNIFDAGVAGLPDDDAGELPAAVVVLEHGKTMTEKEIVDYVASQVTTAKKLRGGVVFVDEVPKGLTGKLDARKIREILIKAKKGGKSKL
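Assay system: Luciferase/luciferin detection reagent, cell-free biochemical luciferase assay / Read-out: luciferase activation / Benchmarks: No-ATP low control, compound-free enzyme-plus-ATP high control / Medium: PBS buffer for ATP / Detection: luminescence measurement of luciferase light output / Schedule: 10 min at ambient temperature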
STAT3 inh = IL-6 driven STAT3 reporter inhibitors, primary screen, U3A cells, luciferase, luminescence, MLSCN library | IL-6 STAT3-luciferase reporter; host cell line lacks STAT1 | inhibition, % at 5.5 µM | actives 0.89% (n = 190,000) | AID 862, 2007;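 active means inhibition above the mean inhibition across all screened compounds plus 3 SD, cut at about 44% in these data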;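 further: 0% = DMSO only wells and 100% = 100 µM nifuroxazide control wells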
STAT1 activator = STAT1 signaling activators, primary screen, cell-based, HTS, luciferase reporter; actives 2.6% (n = 200,000); activation (% of control), % at 5.5 µM; NIH 3T3 STAT1-luciferase reporter, IFN-gamma, luminescence; 100% = IFN-gamma alone, no compound;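 active means activation above the screen-wide mean activation plus 3 SD, cut at about 130% in these data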;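 further: raw ratio to IFN-gamma control signal so 100% means no change and 0% no light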
FLuc inh counter = firefly luciferase enzyme inhibitors, primary screen, artefact control for luciferase-based inhibitor screens, biochemical, luminescence, ATPLite; Luciferin 4-monooxygenase (Photinus pyralis), P08659; 10 min; inhibition, % at 10 µM; actives 1.5% (n = 200,000); AID 1006, 2008;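 active means inhibition above about 50% when tested at 10 µM, limit read from the data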
The depositor's hits bear a star.

For Cc1ccc(CNC(=O)C2CCN(S(=O)(=O)N3CCC4(CC3)OCCO4)CC2)cc1 the results were STAT1 inh 1.1, STAT3 act 96.7, FLuc stim CS 1.1, STAT3 inh 7.4, STAT1 activator 99.0 and FLuc inh counter -11.1.
Cc1cccc(NC(=O)COn2nnc3ccc(S(C)(=O)=O)cc32)c1 was read as STAT1 inh -0.4, STAT3 act 96.4, FLuc stim CS 1, STAT3 inh 9.8, STAT1 activator 100.3 and FLuc inh counter -0.2.
Screening Cc1cc(C(=O)CSc2nc3ccccc3o2)c(C)n1CC1CCCO1 (stereo not drawn) returned STAT1 inh -32.1, STAT3 act 70.7, FLuc stim CS 0.8, STAT3 inh 35.9, STAT1 activator 142.4* and FLuc inh counter 22.0.
`CCN1C(=O)/C(=C/c2cnn(CC)c2C)SC1=S` gave STAT1 inh 10.8, STAT3 act 93.9, FLuc stim CS 1, STAT3 inh 10.0, STAT1 activator 90.5 and FLuc inh counter -1.3.
`CC(=O)c1ccc2c3c(cccc13)C(=O)N(CCc1ccccc1)C2=O` gave STAT1 inh -36.2, STAT3 act 182.7*, FLuc stim CS 1, STAT3 inh -101.3, STAT1 activator 132.4* and FLuc inh counter -2.1.
Cc1ncc([N+](=O)[O-])n1CC(=O)Nc1ccc2c(c1)OCO2 was read as STAT1 inh -0.5, STAT3 act 104.4, FLuc stim CS 1.1, STAT3 inh -1.3, STAT1 activator 100.2 and FLuc inh counter -5.2.
For Cc1ccc2c(c1)C(c1ccccc1)N(C(=O)c1ccc(Br)o1)CC(=O)N2 (stereo not drawn) the results were STAT1 inh 8.4, STAT3 act 134.8*, FLuc stim CS 1, STAT3 inh -37.7, STAT1 activator 92.4 and FLuc inh counter -2.3.
For Cc1cc(C(=O)COC(=O)c2ccc3c(c2)OCO3)c(C)n1CC1CCCO1 (stereo not drawn) the results were STAT1 inh 7.6, STAT3 act 76.8, FLuc stim CS 0.3, STAT3 inh 30.5, STAT1 activator 91.6 and FLuc inh counter 67.1*.
For CN(C)c1ccc(C(=O)c2ccc(N(C)C)c3ccccc23)cc1 the results were STAT1 inh -32.3, STAT3 act 146.1*, FLuc stim CS 1.1, STAT3 inh -52.5, STAT1 activator 139.2* and FLuc inh counter -5.6.
Screening CC1(C)CC(=O)C(C(=O)c2ccccc2)C(=O)C1 returned STAT1 inh -1.7, STAT3 act 101.3, FLuc stim CS 1.1, STAT3 inh 0.7, STAT1 activator 99.8 and FLuc inh counter -9.3.
For N/C(=N\OC(=O)COc1ccc(Cl)cc1Br)c1cccnc1 the results were STAT1 inh -53.5, STAT3 act 103.6, FLuc stim CS 0.7, STAT3 inh 2.3, STAT1 activator 146.4* and FLuc inh counter 25.8.
For Cc1ccc(CN2CCN(CC(C)C)C(CCO)C2)s1 (stereo not drawn) the results were STAT1 inh -37.3, STAT3 act 112.3, FLuc stim CS 1, STAT3 inh -8.0, STAT1 activator 134.9* and FLuc inh counter 2.4.
`O=C(CN1CCN(Cc2ccc(F)cc2)C1=O)NC1CCCC1` gave STAT1 inh -0.4, STAT3 act 111.0, FLuc stim CS 1.1, STAT3 inh 0.6, STAT1 activator 99.7 and FLuc inh counter -8.8.
`CCn1ccc(C(=O)Nc2ccc(S(=O)(=O)Nc3ccccc3OC)cc2)n1` gave STAT1 inh 2.0, STAT3 act 94.3, FLuc stim CS 1, STAT3 inh 6.8, STAT1 activator 98.7 and FLuc inh counter 0.6.
`CN(C)/C=C1\C(=O)Nc2ccccc21` gave STAT1 inh 5.6, STAT3 act 134.7*, FLuc stim CS 1, STAT3 inh -31.8, STAT1 activator 94.8 and FLuc inh counter 1.4.
COc1ccc2nc(NC(=O)c3ccc4ncsc4c3)sc2c1 was read as STAT1 inh -45.9, STAT3 act 93.9, FLuc stim CS 0.6, STAT3 inh 12.3, STAT1 activator 141.7* and FLuc inh counter 36.0.

Bioassay records deposited in PubChem by several laboratories.
